PMC9041360 (RSC Advances, 2021)
Where two headings read alike, the source gives them in different places.

How the values were obtained:
[1] = tested on: HeLa cells; details: read-out: IC50 cytotoxicity against HeLa cells; HeLa cells ref 40; cited from earlier work
[2] = tested on: HeLa cells; assay: Cytotoxicity testing using MTT, dose–response; format: cell-based, human
Summary of the method: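 HeLa cells grown in RPMI 1640 with 10% FBS, 2 mM L-glutamine and 1% antibiotics at 37 °C, 5% CO2. Seeded at 10 × 10^3 cells per well and left to adhere overnight. The whole medium was replaced with test compound in medium for 48 h. MTT (4 mg mL−1 in PBS) was added for 4 h, then cells were centrifuged and formazan dissolved in DMSO. Absorbance at 590/640 nm. Viability given as percent of untreated control.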

[3] = tested on: HeLa cells; assay: Recovery experiments; format: cell-based, human; details: 5 and 10 μM, exposure 1–8 h, then 48 h recovery, MTT
[4] = tested on: HeLa cells; assay: Membrane damage by LDH leakage; format: cell-based, human
Summary of the method: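 HeLa cells were seeded at 1 × 10^4 per well. At 30 min, 45 min, 1, 2, 3 and 6 h after treatment, LDH release was measured with the CytoTOX One membrane-integrity kit. Lysis solution gave maximum leakage. Fluorescence (ex 560/em 590) was expressed as percent of maximum LDH leakage.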

[5] = tested on: Saccharomyces cerevisiae P23; assay: Membrane permeabilization assay; format: cell-based; details: S. cerevisiae, 5 and 10 μM
Summary of the method: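 S. cerevisiae P23 was grown aerobically in YEPG at 30 °C to mid-log phase (OD450 about 0.5). Cells were harvested, washed and resuspended to OD450 about 0.2 in 0.15 M citrate–phosphate buffer, pH 6.0, with 0.5% glucose and 10 μM propidium iodide. Test compound was added at 1, 5 or 10 μM final. PI uptake was followed as fluorescence (ex 515/em 620) at 25 °C. Controls: 10 μM melittin (positive) and buffer (baseline). Two sets of experiments, with no background subtraction.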

[6] = Lipid bilayer experiments; details: planar DOPC/DOPE membranes, 50 mV
Summary of the method: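 Black lipid bilayers were painted from 3% (w/v) DOPC/DOPE 2:1 (w/w) in n-decane/butanol 9:1 across a 0.5 mm aperture. Both compartments held 10 mM Tris, 1 M KCl, pH 7.4, at 25 °C. Test compound (5 or 10 μM) was added to the cis side. Current was recorded with Ag/AgCl electrodes at 50 mV, cis positive, with traces of 120 s.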

[7] = tested on: HeLa cells; assay: Cellular morphology by light microscopy; format: cell-based, human; details: 48 h of exposure, concentrations from 2.5 to 20 μM
Summary of the method: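 HeLa cells in RPMI were seeded at 5 × 10^3 cells per well on poly-D-lysine-coated glass-bottom imaging plates. Next day they were treated with 20, 5 or […] μM test compound. Live-cell imaging used an inverted microscope with an incubation chamber supplied with 5% CO2 and a 100× oil objective. Images were taken after 48 h of treatment.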

[8] = tested on: Aspergillus fumigatus (BCC020_2845); assay: Antifungal activity, broth two-fold microdilution; format: cell-based; details: 30 °C, 48 h, tested 75 to 0.036 μM; NA = no activity at 75 μM
Summary of the method: (§1)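 Two-fold broth microdilution per CLSI M100-S20. Compounds were serially diluted from 75 to 0.036 μM in Mueller Hinton broth with 2% glucose. Inoculum from an overnight culture, about 5 × 10^5 CFU mL−1 final. Incubated aerobically at 30 °C for 48 h. Solvent control: medium with 50% DMSO in methanol. Fluconazole (32 to 0.0625 μg mL−1) served as positive control. MIC was the lowest concentration showing some growth inhibition. Triplicate.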

[9] = tested on: Alternaria alternata (BCC020_0609); assay: Antifungal activity, broth two-fold microdilution; format: cell-based; details: 30 °C, 48 h, tested 75 to 0.036 μM; NA = no activity at 75 μM
Summary of the method: as §1

Substance	IC50 [1] [µM]	reduction of cell viability / inhibition ([2]; MTT, 48 h, at higher concentrations (5–20 μM)) [%]	IC50 ([2]; read-out: IC50 against HeLa cells (MTT assay), 48 h treatment) [µM]	cell viability after compound washout and recovery (in words) [3]	LDH leakage (in words) ([4]; early time points up to 2 h)	LDH accumulated in the medium, % of positive control ([4]; only after 3 h)	membrane permeabilization, PI entry into yeast cells (in words) [5]	pore-forming activity / membrane permeabilization (in words) ([6]; 5 μM)	typical transmembrane electrical current ([6]; 10 μM)	cellular morphology (in words) [7]	MIC A. fumigatus [8] [µM]	MIC A. alternata [9] [µM]
Iturin A	1.73											
minutissamide A [Compound 1]		70	2.8	easily tolerated by the cells for the first two hours	No LDH leakage	up to 30%	No membrane disruption was detectable	almost completely inactive	about 10 pA	cell shrinkage and membrane rupture	37.5	75
